Reference: ChEMBL document CHEMBL3865807, “Syntheses and photodynamic activity of some glucose-conjugated BODIPY dyes” (Eur J Med Chem, 2016)
Calls of active or inactive are those of the source. The rule behind the calls is not given here.

Assays:
[1] = system: A549; test: Induction of apoptosis in human A549 cells assessed as pro-caspase 3 level at 2.5 uM preincubated for 1 hr followed by 0.77 mW/cm2 white light irradiation for 80 mins measured after 24 hrs by immunoblot analysis relative to control; type: functional
Procedure, shortened: (§1)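 Whole-cell extracts from A549 cells (1×10^6) treated with 0 or 2.5 µM compound, photo-exposed 80 min, lysed in Tris pH 7.4/NaCl/EDTA/Triton with protease inhibitors; 30 µg protein on 12% SDS-PAGE, nitrocellulose, milk block, caspase-3 antibody overnight 4 °C, HRP secondary, chemiluminescence; band ratio to normal control (=1) after loading-control normalisation.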

[2] = Drug uptake in cytoplasm of human A549 cells at 1 uM after 0.25 to 3 hrs by Hoechst 33342 staining based fluorescence microscopy; type: ADME, cell-based; details: a549, 1 µM
Procedure, shortened: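 A549 cells on coverslips loaded with dyes (1 µM) for 0.25, 0.5, 1, 2 or 3 h at 37 °C, washed, counterstained with Hoechst 33342 (10 µM), mounted in 70% glycerol; red dye and blue nuclear fluorescence imaged by fluorescence microscopy (40×) and overlaid.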

[3] = Drug uptake in human L-132 cells assessed as mean fluorescence intensity at 2.5 uM after 8 hrs by flow cytometry (reference value: 4.6 +/- 1.2); type: ADME, cell-based; details: l132, 8 h
[4] = Drug uptake in human L-132 cells assessed as mean fluorescence intensity at 2.5 uM after 4 hrs by flow cytometry (reference value: 4.6 +/- 1.2); type: ADME, cell-based; details: l132, 4 h
[5] = Drug uptake in mitochondria of human A549 cells at 100 nM measured up to 4 hrs by Mito-Tracker green staining based confocal microscopy; type: ADME; details: a549, 4 h, 0.1 µM
Procedure, shortened: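 Overnight-seeded A549 cells loaded with dye (100 nM), incubation periods 0.5-4 h tested, then ER-Tracker Green (500 nM) or MitoTracker Green (100 nM) for 30 min at 37 °C; washed, confocal imaging: trackers ex 488/em 500-530 nm, dye ex 543/em 560-640 nm; overlap of images judged.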

[6] = system: A549; test: Induction of apoptosis in human A549 cells assessed as increase in caspase 9 activity at 2.5 uM preincubated for 1 hr followed by 0.77 mW/cm2 white light irradiation for 80 mins measured after 16 hrs in presence of caspase-9 inhibitor Z-LEHD-FMK by immunoblot analysis; type: functional, cell-based
[7] = system: A549; test: Induction of apoptosis in human A549 cells assessed as pro-caspase 3 level at 2.5 uM preincubated for 1 hr followed by 0.77 mW/cm2 white light irradiation for 80 mins measured after 8 hrs by immunoblot analysis relative to control; type: functional; procedure, shortened: as §1
[8] = system: A549; test: Induction of apoptosis in human A549 cells assessed as accumulation at subG1 phase at 5 to 50 uM preincubated for 1 hr followed by 0.77 mW/cm2 white light irradiation for 80 mins measured after 24 hrs by propidium iodide staining based flow cytometry relative to control; type: functional
Procedure, shortened: (§2)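 Cells exposed 1 h to compound (5-50 µM; vehicle 0.1% DMSO), washed, then irradiated (0.77 mW/cm²) for 0, 30 or 80 min; after serum addition kept 24 h. PI/RNase A staining in hypotonic 0.1% citrate-0.1% Triton X-100, 30 min, 37 °C; sub-G1 peak by flow cytometry, debris gated out, ≥2×10^4 cells; five replicates, mean ± SEM.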

[9] = system: A549; test: Photocytotoxicity against human A549 cells assessed as decrease in cell viability at 500 to 5000 nM preincubated for 1 hr followed by 0.77 mW/cm2 white light irradiation measured after 24 hrs by MTT assay; type: functional, cell-based; details: TDE = time-dependent effect
Procedure, shortened: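 A549 cells (1×10^4/well), plated overnight, given compound for 1 h in serum-free medium, washed twice with PBS, irradiated 0.5, 1, 2 or 4 h at 0.77 mW/cm² (37 °C, 5% CO₂), then 24 h in regular medium; MTT 0.5 mg/mL for 6 h, formazan dissolved in 0.01 N HCl/10% SDS, A550.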

[10] = Induction of apoptosis in human A549 cells assessed as caspase 3 activation at 2.5 uM preincubated measured after 24 hrs under dark condition by immunoblot analysis; type: cell-based; details: a549, 24 h
[11] = Drug uptake in human A549 cells assessed as mean fluorescence intensity at 2.5 uM after 4 hrs by flow cytometry (reference value: 5.4 +/- 1.5); type: ADME, cell-based; details: a549, 4 h
[12] = Drug uptake in human L-132 cells assessed as mean fluorescence intensity at 2.5 uM after 16 hrs by flow cytometry (reference value: 4.6 +/- 1.2); type: ADME, cell-based; details: l132, 16 h
[13] = (§3) Cell cycle arrest in human A549 cells assessed as accumulation at subG1 phase at 2.5 uM preincubated for 1 hr followed by 0.77 mW/cm2 white light irradiation for 80 mins measured after 24 hrs in presence of 50 uM of beta-carotene by propidium iodide staining based flow cytometry (reference value: 8.2 +/- 1.1%); type: functional
[14] = Photocytotoxicity against human L-132 cells at 50 uM using 0.77 mW/cm2 white light irradiation by MTT assay; type: toxicity, cell-based; details: l132, 50 µM
[15] = system: A549; test: Induction of apoptosis in human A549 cells assessed as decrease in pro-caspase 3 level at 2.5 uM preincubated for 1 hr followed by in 0.77 mW/cm2 white light irradiation for 80 mins by immunoblot analysis; type: functional, cell-based; details: TDE = time-dependent effect; procedure, shortened: as §1
[16] = Cell cycle arrest in human A549 cells assessed as accumulation at subG1 phase at 2.5 uM preincubated for 1 hr followed by 0.77 mW/cm2 white light irradiation for 80 mins measured after 24 hrs by propidium iodide staining based flow cytometry (reference value: 8.2 +/- 1.1%); type: functional
[17] = system: A549; test: Induction of apoptosis in human A549 cells assessed as accumulation at subG1 phase at 5 to 50 uM preincubated for 1 hr followed by 0.77 mW/cm2 white light irradiation for 30 mins measured after 24 hrs by propidium iodide staining based flow cytometry relative to control; type: functional; procedure, shortened: as §2
[18] = as §3, with “100” for “50”; type: functional
[19] = system: A549; test: Photocytotoxicity in human A549 cells assessed as decrease in cell survival at 2.5 uM preincubated for 1 hr followed by 0.77 mW/cm2 white light irradiation for 80 mins measured after 24 hrs in presence of caspase 9 inhibitor Z-LEHD-FMK by MTT assay; type: functional, cell-based
Procedure, shortened: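 Cells pre-incubated 1 h with caspase-9 inhibitor Z-LEHD-FMK (20 µM), then compound 2.5 µM for 1 h and light 80 min (0.77 mW/cm²); viability at 24 h by MTT; five replicates, mean ± SEM.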

[20] = Induction of apoptosis in human A549 cells assessed as accumulation at subG1 phase up to 50 uM measured after 24 hrs under dark condition by propidium iodide staining based flow cytometry; type: cell-based; details: a549, 24 h; procedure, shortened: as §2
[21] = species: Bos taurus; test: Binding affinity to calf thymus duplex DNA assessed as decrease in intensities of maximum absorption at 50 uM by spectrophotometric titration analysis

In the case of CCC1=C(C)C2=C(C)c3c(C)c(CC)c(C)n3[B-](F)(F)[N+]2=C1/C=C/c1ccc(O[C@H]2O[C@H](CO)[C@@H](O)[C@H](O)[C@H]2O)cc1, the “fold change (FC)” value [1] is reported as 0.2, the Drug uptake [2] is reported as “Active” and the Flu intensity [3] is reported as 49.5. For the same compound, the Flu intensity [4] was 56.8, the Drug uptake [5] was “Active” and the Activity [6] was “Active”. For the same compound, the “fold change (FC)” value [7] was 0.8, the “fold change (FC)” value [8] was 5 - 6 and the Activity [9] was “Tde”. The Activity [10] was “Non-Toxic”, the Flu intensity [11] was 66.2 to 68.9 and the Flu intensity [12] was 41.5. For the same compound, the Activity [13] was 51.8%, the Activity [14] was 5 to 7% and the Activity [15] was “Tde”. The Activity [16] was 68.8%, the “fold change (FC)” value [17] was 2.8 - 3.3 and the Activity [18] was 43.2%. The Activity [19] was “Active”, the Activity [20] was “Non-Toxic” and the Activity [21] was “Active”.
